# Measurements from different studies.
# Compare with care: the assays were run in different laboratories.
# EGFR L861Q: Epidermal growth factor receptor (EGFR, Homo sapiens, UniProt P00533, L861Q)
# EGFR G719S: Epidermal growth factor receptor (EGFR, Homo sapiens, UniProt P00533, G719S)
# EGFR L858R: Epidermal growth factor receptor (EGFR, Homo sapiens, UniProt P00533, L858R)
# EGFR L858R/T790M: Epidermal growth factor receptor (EGFR, Homo sapiens, UniProt P00533, L858R/T790M)
# EGFR del747-752/P753S: Epidermal growth factor receptor (EGFR, Homo sapiens, UniProt P00533, del747-752/P753S)
# EGFR del746-750: Epidermal growth factor receptor (EGFR, Homo sapiens, UniProt P00533, del746-750)
# EGFR del752-759: Epidermal growth factor receptor (EGFR, Homo sapiens, UniProt P00533, del752-759)
Compound,target,assay,setting,remaining binding [%]
CN(C(=O)c1ccccc1)c1cc(N(C)c2ccc3c(c2)CCc2ccc(C(=O)NCCN4CCOCC4)cc2C3=O)ccc1F,EGFR L861Q,"cell-free assay, competition with immobilised ligand",1 µM,100
CN(C)c1nccc(-c2cnc3ncccn23)n1,EGFR L861Q,binding,1 µM,90
CCN1CCN(Cc2ccc(C(=O)Nc3ccc(C)c(Oc4ccc5c(c4)CC(=O)N5)c3)cc2C(F)(F)F)CC1,"Epidermal growth factor receptor (EGFR, Homo sapiens, UniProt P00533, G719C)","binding, competition with immobilised ligand",1 µM,100
CO[C@@H](C)c1c(Nc2ccc([C@@H](N(C)C(=O)C3CCS(=O)(=O)CC3)C(F)(F)F)cc2)cnc2cc(Cl)nn12,EGFR G719S,"cell-free assay, competition with immobilised ligand",1 µM,96
C[C@H]1CCN(c2nccc(-c3cnn4ncccc34)n2)C1,EGFR L858R,binding,1 µM,100
O=C(NCCCN1CCOCC1)c1ccc(Nc2nccc(-c3cc4ccccc4s3)n2)cc1,EGFR L858R/T790M,"binding, competition with immobilised ligand",1 µM,75
N[C@@H]1CCN(c2nccc(-c3cnn4ncccc34)n2)C1,"Epidermal growth factor receptor (EGFR, Homo sapiens, UniProt P00533, T790M)",binding,1 µM,100
c1cncc(-c2cccc(Nc3nccc(NC4CCCCC4)n3)c2)c1,EGFR L858R/T790M,"binding, competition with immobilised ligand",10 µM,29
C[C@H](c1ccnc(Nc2nc3ccc(-c4cc(N(C)C)ncn4)cc3[nH]2)c1)N1CCN(C(=O)CC(F)(F)F)CC1,EGFR del747-752/P753S,"cell-free assay, competition with immobilised ligand",0.1 µM,69
O=C(NCC1CCOCC1)c1n[nH]cc1NC(=O)c1c(F)cccc1F,EGFR del746-750,"binding, competition with immobilised ligand",1 µM,100
Nc1cnc(N2CCc3cc(S(=O)(=O)Nc4c(F)cc(Cl)cc4F)cc(N4CCCC4=O)c32)nc1,EGFR L858R,"cell-free assay, competition with immobilised ligand",1 µM,85
CN(C)c1ncc(F)c(-c2cnn3ncccc23)n1,EGFR del746-750,binding,1 µM,100
O=C(c1ccc(Nc2nccc(-c3cc4ccccc4s3)n2)cc1)N1CCC(N2CCCC2)CC1,EGFR L858R,"binding, competition with immobilised ligand",1 µM,100
CN(C)CC#Cc1ccc(OCCCc2sc(N3CCc4cccc(C(=O)Nc5nc6ccccc6s5)c4C3)nc2C(=O)O)c(F)c1,EGFR del747-752/P753S,"cell-free assay, competition with immobilised ligand",1 µM,100
F[C@@H]1CCN(c2nccc(-c3cnn4ncccc34)n2)C1,EGFR del752-759,binding,1 µM,100
Cn1nc(C(=O)NCc2ccc(C(=O)O)cc2)cc1-c1ccc2[nH]ccc2c1,EGFR L861Q,"cell-free assay, competition with immobilised ligand",0.1 µM,69
COc1ccnn2ncc(-c3ccnc(N(C)C)n3)c12,EGFR G719S,binding,1 µM,96
O=C(Nc1c[nH]nc1C(=O)NC1CCNCC1)c1cc(F)cc(F)c1,EGFR L858R,"binding, competition with immobilised ligand",1 µM,90
O=C(c1ccc(Nc2ncc(Cl)c(-c3ccc(Cl)s3)n2)cc1)N1CCC(N2CCCC2)CC1,EGFR del746-750,"binding, competition with immobilised ligand",1 µM,90
Nc1ncc2c(n1)-c1c([nH]c3ccc(C#CC4CC4)cc13)CCCC2,EGFR L858R,"binding, competition with immobilised ligand",1 µM,100
O=C(NC[C@@H]1[C@H]2CN(C(=O)OCc3cc(C(F)(F)F)cc(C(F)(F)F)c3)C[C@@H]12)c1ccc2[nH]nnc2c1,EGFR L858R/T790M,"cell-free assay, competition with immobilised ligand",1 µM,80
CNC(=O)[C@@H]1CC[C@@H](n2c(-c3ccc4cnccc4c3)nc3ccc(C(=O)NCc4cccc(C(N)=O)c4)cc32)C1,EGFR del752-759,"binding, competition with immobilised ligand",1 µM,91
O=C(N[C@H]1CCCCC/C=C\C2C[C@@]2(C(=O)O)NC(=O)[C@@H]2C[C@@H](Oc3ccncc3)CN2C1=O)OC1CCCC1 (stereo partly shown),EGFR del746-750,"cell-free assay, competition with immobilised ligand",1 µM,78
COc1cnc(Nc2cccc(S(N)(=O)=O)c2)nc1N1CCN(c2ccccc2)C(=O)C1,EGFR L858R,"binding, competition with immobilised ligand",1 µM,100
Cc1cnc(Nc2ccc(C(=O)N3CCC(N4CCCC4)CC3)cc2)nc1-c1cc2ccccc2s1,EGFR G719S,"binding, competition with immobilised ligand",1 µM,97
CC1CCCN1c1nccc(-c2cnn3ncccc23)n1 (stereo not shown),EGFR L858R,binding,1 µM,100
COc1cnc(Nc2cccc(S(N)(=O)=O)c2)nc1N1CCN(c2ccccc2)CC1,EGFR del746-750,"binding, competition with immobilised ligand",1 µM,90
O=C(NCCCN1CCOCC1)c1ccc(Nc2ncc(Cl)c(-c3ccc(Cl)s3)n2)cc1,"Epidermal growth factor receptor (EGFR, Homo sapiens, UniProt P00533)","binding, competition with immobilised ligand",1 µM,89
